For experiment [1], the system named is KG-1. Nature of the experiment: Induction of apoptosis in human KG1 cells at 1.0 uM […] by acridine orange staining. The class given is functional.
In experiment [2] the test system is MDA-MB-231. Nature of the experiment: Antiproliferative activity against human MDA-MB-231 cells at 20 uM after 72 hrs by MTT assay. In kind it is functional. The note with it: MDA-MB-231, 72 h. A digest of the protocol:
(§1)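 Cells attached for 24 h, then exposed 72 h to analogue in Me2SO or Me2SO alone (final Me2SO 0.1%), with media and compound renewed after 48 h. Viable cells were measured by MTS tetrazolium reduction in three replicates. Top concentration tested per compound was 2.5, 5, 10, 20 or 100 μM.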
A general note: Formazan colour is commonly taken as a measure of viable cells.

The test system of experiment [3] is DU-145. Kind of experiment: Antiproliferative activity against human DU145 cells after 72 hrs by MTT assay. The note with it: DU-145, 72 h. The class given is functional, cell-based. A digest of the protocol: as §1
Experiment [4] in a line: Antiproliferative activity against human KG1 AML cells at 5 uM after 48 hrs by MTT assay. The class given is functional. To be noted: in the assay text read “by hemocytometer cell counting” for “by MTT assay”. Put shortly: (§2)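 KG-1 cells in 5% FBS medium attached overnight, then treated 48 h with analogue in Me2SO or Me2SO alone (final 0.1%). Cells were harvested and counted by hemocytometer in triplicate wells. Highest concentration evaluated was 5 μM.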

Experiment [5] is described as follows: Antiproliferative activity against human H292 cells after 72 hrs by MTT assay. In kind it is functional, cell-based. To be noted: NCI-H292, 72 h. Put shortly:
as §1

Experiment [6] relates to KG-1. Kind of experiment: Induction of apoptosis in human KG1 cells at 5.0 uM […] by acridine orange staining. The class given is functional.
The test system of experiment [7] is DU-145. Kind of experiment: Antiproliferative activity against human DU145 cells at 20 uM after 72 hrs by MTT assay. The class given is functional. The note with it: DU-145, 72 h. Put shortly: as §1
The subject of experiment [8] is MDA-MB-231. Kind of experiment: Antiproliferative activity against human MDA-MB-231 cells after 72 hrs by MTT assay. The class given is functional, cell-based. To be noted: MDA-MB-231, 72 h. A digest of the protocol:
as §1

Experiment [9] can be described thus: Antiproliferative activity against human KG1 AML cells after 48 hrs by MTT assay. The note with it: in the assay text read “by hemocytometer cell counting” for “by MTT assay”. In kind it is functional, cell-based. A digest of the protocol: as §2
The nature of experiment [10]: Antiproliferative activity against human H292 cells at 20 uM after 72 hrs by MTT assay. The class given is functional. To be noted: NCI-H292, 72 h. Put shortly:
as §1

The target of experiment [11] is T1, Tyrosine-protein phosphatase non-receptor type 11 (Homo sapiens, UniProt Q06124).
T1 sequence (Q06124 whole entry): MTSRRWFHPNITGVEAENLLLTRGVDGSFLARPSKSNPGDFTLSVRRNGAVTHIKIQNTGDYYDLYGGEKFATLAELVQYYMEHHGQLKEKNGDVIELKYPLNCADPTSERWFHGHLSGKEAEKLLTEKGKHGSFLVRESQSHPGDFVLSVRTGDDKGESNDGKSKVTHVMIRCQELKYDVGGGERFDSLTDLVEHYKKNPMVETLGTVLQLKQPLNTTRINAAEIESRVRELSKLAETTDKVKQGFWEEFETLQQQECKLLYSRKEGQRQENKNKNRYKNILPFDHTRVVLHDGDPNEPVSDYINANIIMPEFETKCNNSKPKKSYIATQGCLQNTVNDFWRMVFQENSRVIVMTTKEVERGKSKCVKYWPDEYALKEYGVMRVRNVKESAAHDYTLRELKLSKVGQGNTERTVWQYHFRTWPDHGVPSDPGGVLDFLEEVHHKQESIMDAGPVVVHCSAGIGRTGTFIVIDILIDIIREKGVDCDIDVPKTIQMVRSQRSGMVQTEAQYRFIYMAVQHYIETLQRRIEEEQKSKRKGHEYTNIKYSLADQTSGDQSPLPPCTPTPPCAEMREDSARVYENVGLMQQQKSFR
Kind of experiment: Inhibition of SHP2 overexpressed in human KG1 cells. In kind it is cell-based, KG-1. Put shortly:
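Shp-2 PTP activity was measured as hydrolysis of the fluorogenic substrate 6,8-difluoro-4-methylumbelliferyl phosphate in the presence of analogue in Me2SO or Me2SO alone (final concentration 5%).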

Experiment [12] deals with MDA-MB-231. Kind of experiment: Antiproliferative activity against human MDA-MB-231 cells at 2.5 uM after 72 hrs by MTT assay. In kind it is functional. The note with it: MDA-MB-231, 72 h. A digest of the protocol:
as §1

The test system of experiment [13] is MDA-MB-231. Kind of experiment: Induction of apoptosis in human MDA-MB-231 cells at 1.0 uM after 96 hrs by acridine orange staining. In kind it is functional. Put shortly: (§3)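 KG-1, HL-60R (24 h) or MDA-MB-231 (96 h) cells in 5% FBS medium attached overnight, then were treated with analogue in Me2SO or vehicle (final 0.1% Me2SO). Apoptotic cells were scored by acridine orange staining on at least three replicates. Tested concentrations were 0.1–5.0 μM, plus 25 μM for KG-1.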

Experiment [14] has as its system MDA-MB-231. Kind of experiment: Induction of apoptosis in human MDA-MB-231 cells at 2.0 uM after 96 hrs by acridine orange staining. In kind it is functional. Put shortly: as §3
Experiment [15] deals with KG-1. Nature of the experiment: Induction of apoptosis in human KG1 cells after 48 hrs by acridine orange staining. In kind it is functional, cell-based. To be noted: KG-1, 48 h.
Experiment [16] is described as follows: Antiproliferative activity against human H292 cells at 2.5 uM after 72 hrs by MTT assay. In kind it is functional. The note with it: NCI-H292, 72 h. Put shortly:
as §1

Experiment [17] in a line: Induction of apoptosis in human HL60R cells at 1.0 uM after 24 hrs by acridine orange staining. In kind it is functional. Put shortly: as §3
Experiment [18] addresses T2, Nuclear receptor subfamily 0 group B member 2 (Homo sapiens, UniProt Q15466).
T2 sequence (Q15466 whole entry): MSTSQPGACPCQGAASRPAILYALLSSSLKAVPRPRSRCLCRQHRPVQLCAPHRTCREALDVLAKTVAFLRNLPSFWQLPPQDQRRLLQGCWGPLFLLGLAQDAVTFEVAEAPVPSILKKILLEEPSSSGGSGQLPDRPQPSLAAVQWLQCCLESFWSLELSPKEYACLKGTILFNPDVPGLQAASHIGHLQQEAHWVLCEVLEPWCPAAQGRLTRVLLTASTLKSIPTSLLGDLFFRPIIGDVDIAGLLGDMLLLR
Nature of the experiment: Displacement of [5,5'-3H2]AHPN from human recombinant GST-SHP by liquid scintillation counting relative to 3-Cl-AHPC. A digest of the protocol:
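Recombinant GST–human SHP was bound to glutathione–Sepharose beads and incubated 2 h with 5 nM [5,5′-3H2]AHPN with or without competitor (1.0, 5.0 or 50 μM). Beads were washed twice and counted. Displacement was expressed relative to 50 μM 3-Cl-AHPC set as 100%.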

Experiment [19] relates to DU-145. Kind of experiment: Antiproliferative activity against human DU145 cells at 2.5 uM after 72 hrs by MTT assay. To be noted: DU-145, 72 h. In kind it is functional. Put shortly: as §1
A short description of experiment [20]: Induction of apoptosis in human HL60R cells at 0.1 uM after 24 hrs by acridine orange staining. The class given is functional. Put shortly:
as §3

The structures appear in SMILES notation.

Broadly, the inhibition is the drop in the measured response relative to a control, in per cent. The low end stands for little suppression, the high end for strong suppression. As a reminder, the IC50 is the point on the concentration scale where inhibition reaches its midpoint. Regarding `CC1(c2cc(-c3ccc(/C=C/C(=O)O)cc3Cl)ccc2O)SCCCS1`, the Activity in the experiment on KG-1 [1] is on record as 5%; in experiment [4] it was 0%; in the experiment with KG-1 [6], 5%. Besides, the inhibition at 20 µM was determined as 13% in the experiment on MDA-MB-231 [2], 8% in the experiment with DU-145 [7] and 6% in experiment [10]. Moreover, the IC50 is above 20 µM with DU-145 [3]; above 20 µM in experiment [5]; above 20 µM in the experiment with MDA-MB-231 [8]; above 5 µM in [9]; 10.2 µM in [11].

As to `O=C(O)/C=C/c1ccc(-c2ccc(O)c(C34CC5CC(CC(C5)C3)C4)c2)c(Cl)c1`, the Activity with KG-1 [1] is on record as 30%; in the experiment on MDA-MB-231 [13], 31%; in experiment [4], 67%; in the experiment on KG-1 [6], 55%; in the experiment with MDA-MB-231 [14] it was 43%; in experiment [17], 94%. In addition, in experiment [20], the Activity was determined as 51%. The inhibition at 2.5 µM with MDA-MB-231 [12] turned out to be 63%; in experiment [16] it was 92%; with DU-145 [19], 85%. For the same compound, the IC50 came to 0.48 µM in the experiment with DU-145 [3]; 0.4 µM in experiment [5]; 4.2 µM in the experiment on KG-1 [15]; 0.95 µM in the experiment with MDA-MB-231 [8]; 2.5 µM in experiment [18]; 1.4 µM in experiment [9]. In [11], this compound gave an IC50 of 2.1 µM.

The record behind these values is ChEMBL document CHEMBL1140080, “Adamantyl-substituted retinoid-derived molecules that interact with the orphan nuclear receptor small heterodimer partner: effects of replacing the 1-adamantyl or hydroxyl group on inhibition of cancer cell growth, induction of cancer cell apoptosis, and inhibition of SRC homology 2 …” (J Med Chem, 2008).
